The list is not random: actives were taken first. Their share in the collection is about 2.9%.
M1 ag parental = nonselective activator or artifact in parental CHO-K1 cells | Fluo-8 calcium fluorescence; scaled to maximal ATP response, vehicle zero | activation, % at 3 µM | actives 0.48% (n = 360,000) | AID 602248; in the data active = activation above about 15%;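 note: untransfected CHO-K1 host cells lacking M1 receptor as counterscreen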
M1 PAM parental = nonselective activator or artifact in parental CHO-K1 calcium assay; actives 0.02% (n = 360,000); AID 602247; ATP EC20, Fluo-8 calcium fluorescence; 0% at ATP EC20, 100% at ATP max; activation, % at 3 µM;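 active = activation above the run cutoff, the mean activation of all test compounds plus 3 SD, cut at about 40% in these data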;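 note: peak over basal fluorescence ratio in a 140 s read after ATP addition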
OX1R antag-1 = blocks the human orexin 1 receptor | OX1R-expressing cells, FRET antagonist read-out | inhibition, % at 6.6 µM | actives 1.8% (n = 330,000); in the data active = inhibition mostly above about 38%, no sharp cut-off; inactive = mostly below about 40%;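 note: 0% = agonist challenge alone and 100% = reference antagonist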
Target sequence (O43613 whole entry, looked up): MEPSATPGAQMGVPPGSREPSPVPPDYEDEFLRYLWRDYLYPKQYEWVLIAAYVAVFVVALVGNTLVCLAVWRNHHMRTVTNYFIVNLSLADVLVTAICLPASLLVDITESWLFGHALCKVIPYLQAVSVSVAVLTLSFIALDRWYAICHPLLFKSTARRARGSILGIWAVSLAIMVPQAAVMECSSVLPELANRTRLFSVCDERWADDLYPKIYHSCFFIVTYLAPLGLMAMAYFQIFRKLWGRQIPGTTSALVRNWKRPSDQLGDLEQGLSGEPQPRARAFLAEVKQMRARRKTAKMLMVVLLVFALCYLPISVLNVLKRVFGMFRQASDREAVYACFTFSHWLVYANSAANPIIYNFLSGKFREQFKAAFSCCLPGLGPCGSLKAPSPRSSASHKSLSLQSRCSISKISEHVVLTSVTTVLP
CHO parental Ca = counter-screen: ATP calcium response change in parental CHO cells. parental CHO-K1, ATP-induced calcium, Fluo-8 fluorescence. inhibition, % at 5.6 µM. actives 0.63% (n = 330,000). AID 463079;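 active = inhibition above that plate's mean sample inhibition plus 3 SD, cut at about 26% in these data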;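 note: 0% = ATP-challenged DMSO wells and 100% = DMSO wells without ATP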
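test system = CHO parental line | reagent = ATP stimulus | measured by = intracellular calcium via Fluo-8 no-wash fluorescent dye | control set = ATP and no-ATP DMSO wells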
CHO-K1 Ca antag = M1 antagonist counterscreen hit in parental CHO-K1 cells. actives 0.6% (n = 360,000). ATP-induced calcium, Fluo-8 fluorescence. AID 602250. inhibition, % at 3 µM;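 active = inhibition above a per-plate cutoff, the plate's mean sample inhibition plus 3 SD, cut at about 24% in these data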;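 note: 0% = DMSO plus EC80 ATP and 100% = DMSO alone without ATP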
OX1R antag-2 = blocks the human orexin 1 receptor | CHO/OX1R cells, Fluo-8 calcium fluorescence, orexin A | actives 0.43% (n = 330,000) | inhibition, % at 5 µM | O43613 | AID 434989;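 active = inhibition above its plate's threshold, mean inhibition of all tested compounds on the plate plus 3 SD, cut at about 37% in these data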;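 note: 0% = orexin A challenge wells and 100% = SB-334867-A antagonist wells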
Starred values were filed as active, the others as inactive; . = not tested or not shown.

SMILES | M1 ag parental | M1 PAM parental | OX1R antag-1 | CHO parental Ca | CHO-K1 Ca antag | OX1R antag-2
CCOc1cc(N2CCOCC2)c(OCC)cc1NC(=O)COc1ncnc2ccccc12 | 2 | 16 | 2 | -18 | -1 | -13
c1ccc(Nc2ncnc3sccc23)cc1 | 3 | 25 | 13 | 6 | -20 | -7
CCCCN(C(=O)c1ccccc1OCc1ccc(F)cc1)c1c(N)n(CCC)c(=O)[nH]c1=O | 1 | 25 | 66* | -23 | -15 | 11
Cc1ccccc1OCC(=O)N1N=C(C(F)(F)F)CC1(O)C(C)(C)C (centres undefined) | 0 | 13 | 23 | 33* | -22 | 17
O=C(CCOc1ccccc1)Nc1cccc(S(=O)(=O)Nc2ccccc2Cl)c1 | 7 | 13 | 55 | 37* | -4 | 57*
COc1ccc2oc3ccc(OC)cc3c(=O)c2c1 | 0 | 19 | 62* | -5 | -12 | -28
CNC(=O)c1c(NC(=O)c2nc3ccccc3s2)sc2c1CCC2 | 1 | 7 | 44* | -6 | -6 | -8
COc1ccc(C)cc1NC(=O)c1cc2ccccc2o1 | 0 | 13 | 34 | -10 | -4 | -29
COc1ccc(-c2c(=O)n(OCc3ccccn3)c3ccccc3[n+]2[O-])cc1OC | 1 | 17 | 55* | -16 | -4 | -22
O=C1Nc2ccccc2C1=Nc1cccc([N+](=O)[O-])c1 | 6 | -4 | 21 | -7 | -4 | -12
O=C(O)c1cccc2c1C(=O)c1ccc(Cl)cc1S2(=O)=O | 0 | 11 | 39* | -6 | -7 | 0
CCc1ccccc1NC(=S)N(CCN1CCOCC1)Cc1ccccc1F | 0 | 8 | 17 | -16 | -1 | -30
NC(=O)c1ccsc1NC(=O)COC(=O)Cc1ccccc1[N+](=O)[O-] | 9 | -17 | . | . | 31* | .
O=C(N/N=C/c1cccnc1)c1ccccc1NS(=O)(=O)c1cccs1 | 1 | 0 | 21 | -3 | -7 | -21
CC(=O)Nc1ccc(NC(=O)Nc2ccc3c(c2)N(C)C(=O)CS3)cc1 | 0 | 17 | 14 | 0 | -12 | -11
CCOc1cc(S(=O)(=O)NCCCN2CCOCC2)c(C)cc1C | 0 | -11 | . | . | 1 | .
COc1ccccc1/C=N/NC(=O)c1cccc(OC(F)(F)C(F)F)c1 | 1 | 9 | 3 | -5 | -5 | -21
O=C(CN1CCN(CCN2C(=O)c3cccc4cccc(c34)C2=O)CC1)c1ccc(F)cc1 | 1 | 5 | 45* | -14 | -16 | -31
CCCCCCN1C[C@@H](n2cc(-c3ccc(F)cc3)nn2)[C@H](O)C[C@@H]1c1ccccc1 | 3 | 2 | . | . | 7 | .
CC1Cc2ccccc2N1C(=O)CCNS(=O)(=O)c1cccc2nsnc12 (centres undefined) | 1 | 22 | 60* | -27 | -20 | 5
O=C(c1ccc2c3c(cccc13)C(=O)N(O)C2=O)N1CCCCC1 | 0 | 9 | 72* | -3 | -7 | 7
CC(=O)c1cccc(NS(=O)(=O)c2ccc(C(=O)Nc3ccccc3)cc2)c1 | 13 | -10 | 74* | 71* | 0 | 70*
Cc1cccc(N2CC(C(=O)Nc3ccccc3N3CCOCC3)CC2=O)c1C (centres undefined) | 1 | 20 | 12 | -9 | -10 | 15
Cc1ccc(S(=O)(=O)NCCNc2ccc(Br)c(C)c2)cc1 | 5 | 3 | 13 | 37* | -4 | 25
O=C(CSc1nnc(-c2cccs2)n1-c1ccccc1)N1CCOCC1 | 0 | -24 | 16 | -8 | 35* | -16
SMILES | M1 ag parental | M1 PAM parental | OX1R antag-1 | CHO parental Ca | CHO-K1 Ca antag | OX1R antag-2
CCCCCCCCn1c2c(c(=N)c3ccccc31)CCC2 | 8 | -7 | . | . | 31* | .
O=C1c2cccnc2C(=O)N1c1cccc([N+](=O)[O-])c1 | 0 | 0 | 14 | -15 | 12 | -13
CCn1c(=O)c(C(=O)Nc2ccccc2)c(O)c2ccccc21 | -1 | -16 | 10 | 5 | 20 | -6
CC(=O)c1ccc(OCc2cn(CC(=O)c3ccc(O)cc3)nn2)c(C)c1 | 0 | -8 | . | . | 7 | .
CCOC(=O)CC1CCCCN1C(=O)c1cc(COc2cccc3cnccc23)on1 (centres undefined) | 20* | -29 | 48* | 53* | 45* | 26
Nc1cc(=O)[nH]c(=S)n1-c1ccccc1 | 0 | -7 | 14 | -4 | 32* | 9
COc1ccc(S(=O)(=O)Cc2ccc(C(=O)NCCCN3CCc4ccccc4C3)o2)cc1 | 0 | 30 | 8 | -26 | -6 | -41
Cc1cccc(N2C(=O)c3cccc4c(N(C)CCO)ccc(c34)C2=O)c1 | 20* | -7 | 31 | 26 | 10 | 46*
CN(C)c1ccc(-c2nn3c(C4CCCCC4)nnc3s2)cc1 | 0 | -7 | 17 | -10 | 30* | -16
CN(C1=C(NC(=O)c2ccccc2)C(=O)c2ccccc2C1=O)C1CCS(=O)(=O)C1 (centres undefined) | 0 | 2 | 85* | -10 | 1 | -19
CN(CC(=O)Nc1cccc(F)c1)CC(=O)Nc1cccc(S(=O)(=O)N(C)c2ccccc2)c1 | 11 | 8 | . | . | -8 | .
O=C1CCCN1CCCNc1nc(NCc2ccccc2)nc2ccsc12 | 86* | -16 | . | . | 84* | .
NC(=O)c1cc(Cc2ccccc2)sc1NC(=O)c1ccco1 | 2 | 12 | 26 | -19 | -9 | -15
COC(=O)C1=CN(Cc2ccccc2)C=C(C(=O)OC)C1c1ccc(O)c(OC)c1 | 0 | -24 | 5 | -22 | 25* | -20
COC(=O)c1cc(C(=O)OCC(=O)NNC(=O)c2cccs2)cc([N+](=O)[O-])c1 | 0 | 10 | 60* | -9 | -9 | -17
COc1ccccc1NC(=O)C1CCCN(S(=O)(=O)c2cccc3nsnc23)C1 (centres undefined) | 2 | -1 | 52 | -28 | 2 | -21
COc1ccc(-c2ccc3c(c2)S(=O)(=O)c2cccc(C(=O)O)c2C3=O)cc1OC | 0 | 5 | 22 | 1 | 3 | 6
Cn1c(-c2ccccc2)cc(=NNS(C)(=O)=O)c2cc(S(=O)(=O)O)ccc21 | 0 | 7 | . | . | -8 | .
Cc1ccc(C(=O)NCCSc2snnc2C)cc1 | 0 | -5 | 5 | -11 | 43* | -23
Cc1ccc2c(CN(C)Cc3cccc(Cl)c3)cc(=O)oc2c1C | 0 | 8 | 1 | -9 | -19 | -12
CC(OC(=O)CNC(=O)c1ccc2ccccc2c1)C(=O)NC1CCCCC1C (centres undefined) | 18* | 16 | 18 | -12 | 7 | -11
O=P(Cc1cccc2ccccc12)(c1ccccc1)c1ccccc1 | -1 | 0 | . | . | -4 | .

Screens from PubChem.
